In brackets after ≈: the same amount, converted by molar mass. Like-named read-outs stand apart in the source and are kept apart here. Non-standard residues stand in square brackets, D forms with d. Residues, ends and D or L forms follow the SMILES beside them. No end group written: not given here. *: point of attachment. Myristoyl = CCCCCCCCCCCCCC(=O)*; Lauroyl = CCCCCCCCCCCC(=O)*; Decanoyl = CCCCCCCCCC(=O)*; Octanoyl = CCCCCCCC(=O)*
Experiments:
P. aeruginosa PAO1 [1] = type: cell-based, Pseudomonas aeruginosa
S. aureus USA300 LAC [2] = conditions: for Minimal inhibitory concentration (MIC): USA300, pH 7.4; for MIC SA: USA300
[3] = system: Klebsiella pneumonia ATCC 13883; type: cell-based, Klebsiella pneumoniae
E. coli ATCC25922 [4] = system: E. coli ATCC25922
HaCaT cells = type: cell-based, human
P. aeruginosa PAO1 [5] = conditions: LL-37; ref [36]; cited from earlier work
[6] = system: Klebsiella pneumonia ATCC 13883; conditions: LL-37; ref [36]; cited from earlier work
E. coli ATCC25922 [7] = conditions: LL-37; ref [36]; cited from earlier work
human red blood cells [8] = conditions: LL-37; ref [36]; cited from earlier work
human red blood cells [9] = type: cell-based; conditions: red cells of human, 1 h
S. aureus V8 protease = S. aureus V8 protease (Staphylococcus aureus, UniProt P0C1U8); type: in vitro ADME; conditions: 10 mM PBS pH 7.4, 37 °C, 3 h and 1 day, SDS-PAGE, Coomassie
S. aureus V8 protease, sequence (P0C1U8 69-336): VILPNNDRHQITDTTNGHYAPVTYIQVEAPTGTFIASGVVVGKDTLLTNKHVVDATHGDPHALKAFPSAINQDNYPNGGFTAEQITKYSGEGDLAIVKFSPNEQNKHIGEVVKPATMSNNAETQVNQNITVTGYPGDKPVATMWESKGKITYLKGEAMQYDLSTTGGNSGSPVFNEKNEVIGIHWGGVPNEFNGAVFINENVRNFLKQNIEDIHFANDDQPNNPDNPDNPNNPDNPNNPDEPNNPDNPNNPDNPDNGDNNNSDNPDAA

S. aureus USA300 LAC [10] = assay: Bacterial membrane permeation; type: cell-based, Staphylococcus aureus; conditions: 12.5 μM, 37 °C, fluorescence read every 5 min
Method in brief: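 Exponential-phase S. aureus USA300 at final OD600 ~0.1 in TSB or PBS, with propidium iodide (20 μM as added) and serially diluted peptide (12.5 μM in figure). Daptomycin and rifamycin serve as controls. Incubated at 37 °C with 100 rpm shaking in a plate reader. Fluorescence (ex 584/em 620 nm) read every 5 min for 24 cycles; average values plotted.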

S. aureus USA300 LAC [11] = assay: Resistance development, multiple passage experiment; type: cell-based, Staphylococcus aureus; conditions: 14 days/passages at sub-MIC; average of three independent experiments
fungal proteinase K = fungal proteinase K (Parengyodontium album, UniProt P06873); assay: Protease stability by SDS-PAGE, proteinase K; type: in vitro ADME; conditions: 10 mM PBS pH 7.4, 37 °C, 1 day, Coomassie
fungal proteinase K, sequence (P06873 106-384): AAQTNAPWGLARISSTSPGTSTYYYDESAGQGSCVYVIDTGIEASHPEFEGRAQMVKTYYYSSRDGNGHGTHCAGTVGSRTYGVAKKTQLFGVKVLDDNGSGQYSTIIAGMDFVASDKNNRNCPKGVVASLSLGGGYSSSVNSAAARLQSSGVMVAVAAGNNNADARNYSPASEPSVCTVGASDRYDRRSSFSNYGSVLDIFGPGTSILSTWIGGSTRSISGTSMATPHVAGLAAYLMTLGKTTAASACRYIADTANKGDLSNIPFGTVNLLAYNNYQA

[12] = system: MCP-1, IL-17A, IL-10, TNF-α; assay: Cytokine levels in tissues surrounding catheters; type: in vivo, mouse; conditions: tissue surrounding catheter, day 3 after peptide treatment
Method in brief: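 Catheter biofilm mouse model under ketamine/xylazine (100/10 mg/kg) anesthesia. Peptide 15 mg/kg injected at five sites in and around the catheter 2 h post infection. Untreated infected and uninfected-catheter groups included. Day 3: CO₂ euthanasia, peri-catheter tissue harvested and homogenized, stored at −80 °C. Cytokines quantified by individual mouse cytokine ELISA kits in duplicate with standards.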

C57BL/6 mice = assay: In vivo toxicity; parameters: species or system mouse
S. aureus USA300 LAC [13] = assay: Systemic efficacy in neutropenic murine infection model; type: in vivo, mouse; conditions: neutropenic mice, single dose 5 mg/kg i.p., n = 8, vs untreated
Method in brief: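 Female C57BL/6 mice, 6 weeks old, made neutropenic with cyclophosphamide (day 1 150 mg/kg, day 4 100 mg/kg). Day 5: i.p. infection with ~2×10⁶ CFU S. aureus USA300. Single i.p. peptide dose 2 h later. Spleen, liver, lung and kidney weighed, homogenized in PBS, diluted, plated on blood agar (37 °C, overnight). CFU per tissue; Mann-Whitney test.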

Compound: CCCCCCCC(=O)N[C@@H](CCCCN)C(=O)N[C@@H](CCCNC(=N)N)C(=O)N[C@H](C(=O)N[C@@H](Cc1c[nH]c2ccccc12)C(=O)N[C@@H](CCC(N)=O)C(=O)N[C@@H](CCCNC(=N)N)C(=O)N[C@H](C(=O)N[C@@H](CCCCN)C(=O)N[C@@H](CC(=O)O)C(=O)N[C@@H](Cc1ccccc1)C(N)=O)[C@@H](C)CC)[C@@H](C)CC [Peptide C8-KR10] (Octanoyl-KRIWQRIKDF-NH2)
- MIC PA (P. aeruginosa PAO1 [1]): 6.2 µM (≈ 9.39 µg/mL)
- Minimal inhibitory concentration (MIC) (S. aureus USA300 LAC [2]): 6.2 µM (≈ 9.39 µg/mL)
- MIC KP [3]: 25 µM (≈ 37.9 µg/mL)
- MIC EC (E. coli ATCC25922 [4]): 6.2 µM (≈ 9.39 µg/mL)
- relative toxicity to HaCaT cells (HaCaT cells): slightly less toxic than C8-KR10d

Compound: KRIVQRIKDFLR-NH2 [KR12, reference compound]
- MIC KP [3]: >50 µM
- MIC EC (E. coli ATCC25922 [4]): >50 µM

Compound: CCCCCCCC(=O)N[C@H](CCCCN)C(=O)N[C@H](CCCNC(=N)N)C(=O)N[C@@H](C(=O)N[C@H](Cc1c[nH]c2ccccc12)C(=O)N[C@H](CCC(N)=O)C(=O)N[C@H](CCCNC(=N)N)C(=O)N[C@@H](C(=O)N[C@H](CCCCN)C(=O)N[C@H](CC(=O)O)C(=O)N[C@H](Cc1ccccc1)C(N)=O)[C@H](C)CC)[C@H](C)CC [Peptide C8-KR10d] (Octanoyl-[dK][dR][dI][dW][dQ][dR][dI][dK][dD][dF]-NH2; C-terminus assumed)
- MIC PA (P. aeruginosa PAO1 [1]): 12.5 µM (≈ 18.9 µg/mL)
- MIC SA (S. aureus USA300 LAC [2]): 3.1 µM (≈ 4.7 µg/mL)
- Minimal inhibitory concentration (MIC) (S. aureus USA300 LAC [2]): 3.1 µM (≈ 4.7 µg/mL)
- MIC KP [3]: 12.5 µM (≈ 18.9 µg/mL)
- MIC EC (E. coli ATCC25922 [4]): 6.2 µM (≈ 9.39 µg/mL)

Compound: CC[C@H](C)[C@H](NC(=O)[C@H](CCCCN)NC(=O)[C@H](CCC(=O)O)NC(=O)[C@H](CCCCN)NC(=O)[C@H](CO)NC(=O)[C@H](CCCCN)NC(=O)[C@H](CCCNC(=N)N)NC(=O)[C@H](Cc1ccccc1)NC(=O)[C@H](Cc1ccccc1)NC(=O)[C@H](CC(=O)O)NC(=O)CNC(=O)[C@H](CC(C)C)NC(=O)[C@@H](N)CC(C)C)C(=O)NCC(=O)N[C@@H](CCCCN)C(=O)N[C@@H](CCC(=O)O)C(=O)N[C@@H](Cc1ccccc1)C(=O)N[C@@H](CCCCN)C(=O)N[C@@H](CCCNC(=N)N)C(=O)N[C@H](C(=O)N[C@H](C(=O)N[C@@H](CCC(N)=O)C(=O)N[C@@H](CCCNC(=N)N)C(=O)N[C@H](C(=O)N[C@@H](CCCCN)C(=O)N[C@@H](CC(=O)O)C(=O)N[C@@H](Cc1ccccc1)C(=O)N[C@@H](CC(C)C)C(=O)N[C@@H](CCCNC(=N)N)C(=O)N[C@@H](CC(N)=O)C(=O)N[C@@H](CC(C)C)C(=O)N[C@H](C(=O)N1CCC[C@H]1C(=O)N[C@@H](CCCNC(=N)N)C(=O)N[C@H](C(=O)N[C@@H](CCC(=O)O)C(=O)N[C@@H](CO)C(=O)O)[C@@H](C)O)C(C)C)[C@@H](C)CC)C(C)C)[C@@H](C)CC [LL-37]
- MIC PA (P. aeruginosa PAO1 [5]): >50 µM
- MIC KP [6]: 6.2 µM (≈ 27.9 µg/mL)
- Minimal inhibitory concentration against S. aureus (S. aureus USA300 LAC [2]; 10% TSB): 50 µM (≈ 225 µg/mL)
- Minimal inhibitory concentration against S. aureus (S. aureus USA300 LAC [2]; 50% TSB): >50 µM
- Minimal inhibitory concentration against S. aureus (S. aureus USA300 LAC [2]; 100% MHB): >50 µM
- Minimal inhibitory concentration against S. aureus (S. aureus USA300 LAC [2]; 100% TSB): >50 µM
- MIC EC (E. coli ATCC25922 [7]): 3.1 to 6.2 µM
- HC50 (human red blood cells [8]): 170 µM

Compound: CCCCCCCCCC(=O)N[C@@H](CCCCN)C(=O)N[C@@H](CCCNC(=N)N)C(=O)N[C@H](C(=O)N[C@@H](Cc1c[nH]c2ccccc12)C(=O)N[C@@H](CCC(N)=O)C(=O)N[C@@H](CCCNC(=N)N)C(=O)N[C@H](C(=O)N[C@@H](CCCCN)C(N)=O)[C@@H](C)CC)[C@@H](C)CC [Peptide C10-KR8] (Decanoyl-KRIWQRIK-NH2)
- HC50 (human red blood cells [9]): 300 µM
- stability to S. aureus V8 protease (S. aureus V8 protease): except for S. aureus V8 protease
- MIC SA (S. aureus USA300 LAC [2]): 1.5 to 3.1 µM
- Minimal inhibitory concentration (MIC) (S. aureus USA300 LAC [2]): 3.1 µM (≈ 3.97 µg/mL)
- MIC KP [3]: 50 µM (≈ 64 µg/mL)
- MIC EC (E. coli ATCC25922 [4]): 12.5 µM (≈ 16 µg/mL)

Compound: CO[C@H]1/C=C/O[C@@]2(C)Oc3c(C)c(O)c4c(O)c(cc(O)c4c3C2=O)NC(=O)/C(C)=C\C=C\[C@H](C)[C@H](O)[C@@H](C)[C@@H](O)[C@@H](C)[C@H](OC(C)=O)[C@@H]1C [rifamycin, reference compound]
- membrane permeation (propidium iodide fluorescence) (S. aureus USA300 LAC [10]): unable to achieve the same effect

Compound: CCCCCCCCCC(=O)N[C@H](CCCCN)C(=O)N[C@H](CCCNC(=N)N)C(=O)N[C@@H](C(=O)N[C@H](Cc1c[nH]c2ccccc12)C(=O)N[C@H](CCC(N)=O)C(=O)N[C@H](CCCNC(=N)N)C(=O)N[C@@H](C(=O)N[C@H](CCCCN)C(N)=O)[C@H](C)CC)[C@H](C)CC [Peptide C10-KR8d] (Decanoyl-[dK][dR][dI][dW][dQ][dR][dI][dK]-NH2)
- MIC increase during serial passages (S. aureus USA300 LAC [11]): no changes
- HC50 (human red blood cells [9]): 300 µM
- stability to S. aureus V8 protease (S. aureus V8 protease): resistant
- stability to fungal proteinase K (fungal proteinase K): resistant
- IL-10 level [12]: decrease
- IL-17A level [12]: up-regulation
- MCP-1/CCL2 level [12]: up-regulation
- TNFα level [12]: decrease
- MIC PA (P. aeruginosa PAO1 [1]): 6.2 µM (≈ 7.94 µg/mL)
- Minimal inhibitory concentration (MIC) (S. aureus USA300 LAC [2]): 3.1 µM (≈ 3.97 µg/mL)
- survival (C57BL/6 mice; 10 mg/kg i.p., female C57BL/6 mice n=3, 5 days observation): all mice survived
- survival (C57BL/6 mice; 20 mg/kg i.p., female C57BL/6 mice n=3, 5 days observation): all mice survived
- survival (C57BL/6 mice; 40 mg/kg i.p., female C57BL/6 mice n=3, died in a day): all mice died
- maximal tolerated dose (MTD) (C57BL/6 mice; i.p., C57BL/6 mice, 20 mg/kg or more but less than 40 mg/kg): ≥ 20 mg/kg
- MIC KP [3]: 25 µM (≈ 32 µg/mL)
- membrane permeation (propidium iodide fluorescence) (S. aureus USA300 LAC [10]): able to permeate the membranes
- CFU decrease in kidney (S. aureus USA300 LAC [13]): not in spleen and kidney
- CFU decrease in spleen (S. aureus USA300 LAC [13]): not in spleen and kidney
- relative toxicity to HaCaT cells (HaCaT cells): slightly more toxic than C10-KR8

Compound: CCCCCCCCCC(=O)N[C@@H](CCCCN)C(=O)N[C@@H](CCCNC(=N)N)C(=O)N[C@H](C(=O)N[C@@H](Cc1c[nH]c2ccccc12)C(=O)N[C@@H](CCC(N)=O)C(=O)N[C@@H](CCCNC(=N)N)C(=O)N[C@H](C(=O)N[C@@H](CCCCN)C(=O)N[C@@H](CC(=O)O)C(=O)N[C@@H](Cc1ccccc1)C(N)=O)[C@@H](C)CC)[C@@H](C)CC [Peptide C10-KR10] (Decanoyl-KRIWQRIKDF-NH2)
- MIC PA (P. aeruginosa PAO1 [1]): 6.2 µM (≈ 9.57 µg/mL)
- MIC KP [3]: 6.2 µM (≈ 9.57 µg/mL)

Compound: CCOc1ccc2ccccc2c1C(=O)N[C@@H]1C(=O)N2[C@@H]1SC(C)(C)[C@@H]2C(=O)O [nafcillin, reference compound]
- MIC increase during serial passages (S. aureus USA300 LAC [11]): over 30 fold

Compound: CCCCCCCC(=O)N[C@@H](CCCCN)C(=O)N[C@@H](CCCNC(=N)N)C(=O)N[C@H](C(=O)N[C@@H](Cc1c[nH]c2ccccc12)C(N)=O)[C@@H](C)CC [Peptide C8-KR4] (Octanoyl-KRIW-NH2; C-terminus assumed)
- MIC KP [3]: >50 µM

Compound: CCCCCCCCCCCCCC(=O)N[C@@H](CCCCN)C(=O)N[C@@H](CCCNC(=N)N)C(=O)N[C@H](C(=O)N[C@@H](Cc1c[nH]c2ccccc12)C(=O)N[C@@H](CCC(N)=O)C(=O)N[C@@H](CCCNC(=N)N)C(=O)N[C@H](C(=O)N[C@@H](CCCCN)C(N)=O)[C@@H](C)CC)[C@@H](C)CC [Peptide C14-KR8] (Myristoyl-KRIWQRIK-NH2)
- MIC KP [3]: >50 µM

Compound: CCCCCCCCCCCC(=O)N[C@@H](CCCCN)C(=O)N[C@@H](CCCNC(=N)N)C(=O)N[C@H](C(=O)N[C@@H](Cc1c[nH]c2ccccc12)C(=O)N[C@@H](CCC(N)=O)C(=O)N[C@@H](CCCNC(=N)N)C(=O)N[C@H](C(=O)N[C@@H](CCCCN)C(=O)N[C@@H](CC(=O)O)C(=O)N[C@@H](Cc1ccccc1)C(N)=O)[C@@H](C)CC)[C@@H](C)CC [Peptide C12-KR10] (Lauroyl-KRIWQRIKDF-NH2)
- MIC PA (P. aeruginosa PAO1 [1]): 3.1 µM (≈ 4.87 µg/mL)
- MIC KP [3]: 3.1 µM (≈ 4.87 µg/mL)
